Measurements from ChEMBL document CHEMBL1909537, “1-Aryl-5-(1H-pyrrol-1-yl)-1H-pyrazole-3-carboxamide: an effective scaffold for the design of either CB1 or CB2 receptor ligands” (Eur J Med Chem, 2011).
The source made the active and inactive calls. The calls are words filed in the database; no cut-off is given here.

How the values were obtained:
Homo sapiens [1] = species on record: Homo sapiens; experiment: Selectivity index, ratio of Ki for recombinant human CB1 receptor to Ki for recombinant human CB2 receptor
Method in brief: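 Index computed as Ki(CB1)/Ki(CB2). Each Ki comes from [3H]-CP-55,940 displacement on transfected HEK membranes (0.14 nM radioligand for CB1, 0.084 nM for CB2) via Cheng-Prusoff.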

Homo sapiens [2] = species on record: Homo sapiens; experiment: Selectivity index, ratio of Ki for recombinant human CB2 receptor to Ki for recombinant human CB1 receptor
Method in brief: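 Index computed as Ki(CB2)/Ki(CB1). Each Ki comes from [3H]-CP-55,940 displacement on transfected HEK membranes (0.14 nM radioligand for CB1, 0.084 nM for CB2) via Cheng-Prusoff.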

Cannabinoid receptor 2 = Cannabinoid receptor 2 (Homo sapiens, UniProt P34972); experiment: Displacement of [3H]CP-55,940 from recombinant human CB2 receptor expressed in HEK cells; type: cell-based, HEK293
Cannabinoid receptor 2, sequence (P34972 whole entry): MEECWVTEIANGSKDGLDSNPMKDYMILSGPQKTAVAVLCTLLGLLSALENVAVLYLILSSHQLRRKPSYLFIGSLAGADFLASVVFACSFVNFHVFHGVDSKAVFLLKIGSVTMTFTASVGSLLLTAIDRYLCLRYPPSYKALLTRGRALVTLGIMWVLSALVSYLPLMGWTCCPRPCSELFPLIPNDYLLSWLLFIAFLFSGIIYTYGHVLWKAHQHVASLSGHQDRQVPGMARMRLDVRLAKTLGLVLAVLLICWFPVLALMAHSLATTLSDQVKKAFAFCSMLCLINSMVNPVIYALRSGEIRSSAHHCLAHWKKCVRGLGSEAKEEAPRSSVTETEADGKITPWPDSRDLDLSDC
Method in brief: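 Competition binding on membranes of HEK cells transfected with human CB2, using [3H]-CP-55,940 at 0.084 nM (radioligand Kd 0.31 nM). Displacement curves give IC50, converted to Ki by the Cheng-Prusoff equation. Reference ligands run in parallel.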

Cannabinoid receptor 1 = Cannabinoid receptor 1 (Homo sapiens, UniProt P21554); experiment: Displacement of [3H]CP-55,940 from recombinant human CB1 receptor expressed in HEK cells; type: cell-based, HEK293
Cannabinoid receptor 1, sequence (P21554 whole entry): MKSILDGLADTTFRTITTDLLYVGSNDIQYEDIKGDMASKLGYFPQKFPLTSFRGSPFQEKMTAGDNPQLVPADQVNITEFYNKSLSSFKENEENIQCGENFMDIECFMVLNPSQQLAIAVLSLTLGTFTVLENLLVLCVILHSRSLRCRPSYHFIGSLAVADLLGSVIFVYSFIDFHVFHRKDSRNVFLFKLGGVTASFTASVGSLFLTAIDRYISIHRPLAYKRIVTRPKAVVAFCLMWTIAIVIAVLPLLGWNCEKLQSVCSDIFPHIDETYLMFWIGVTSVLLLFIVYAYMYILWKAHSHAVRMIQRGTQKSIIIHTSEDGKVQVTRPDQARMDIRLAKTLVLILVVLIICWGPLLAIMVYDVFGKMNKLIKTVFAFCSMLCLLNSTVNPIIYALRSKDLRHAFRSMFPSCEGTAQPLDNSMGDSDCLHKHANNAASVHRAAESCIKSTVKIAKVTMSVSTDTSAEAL
Method in brief: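 Competition binding on membranes of HEK cells transfected with human CB1, using [3H]-CP-55,940 at 0.14 nM (radioligand Kd 0.18 nM). Displacement curves give IC50, converted to Ki by the Cheng-Prusoff equation. Reference ligands run in parallel.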

Rattus norvegicus [3] = experiment: Reduction in food intake in Wistar rat at 2 mg/kg, ip administered 30 mins before lights off measured 6 hrs after lights off relative to vehicle-treated control; type: functional, organism-based; parameters: dose 2 mg/kg
Method in brief: (§1)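 Wistar rats had free access to 1% w/v sucrose solution, water and regular chow. On test day they were split into groups of n = 15, matched on body weight and on sucrose and food intake over the prior 3 days. Drug was suspended in saline with 0.05% v/v Tween 80 and given ip at 0, 1 or 2 mg/kg (3 mL/kg), 30 min before lights off. Data were analysed by ANOVA with Newman-Keuls test.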

Rattus norvegicus [4] = experiment: Reduction in water intake in Wistar rat at 2 mg/kg, ip administered 30 mins before lights off measured 6 hrs after lights off relative to vehicle-treated control; type: functional, organism-based; parameters: dose 2 mg/kg; method in brief: as §1
Rattus norvegicus [5] = experiment: Reduction in sucrose intake in Wistar rat at 2 mg/kg, ip administered 30 mins before lights off measured 6 hrs after lights off relative to vehicle-treated control; type: functional; parameters: scale not given: the % may be the effect or the level left; conditions: route intraperitoneal; method in brief: as §1

Row | Compound | Ratio Ki (Homo sapiens [1]) | Ratio Ki (Homo sapiens [2]) | Ki (Cannabinoid receptor 2) [nM] | Ki (Cannabinoid receptor 1) [nM] | Activity (Rattus norvegicus [3]) | Activity (Rattus norvegicus [4]) | Activity (Rattus norvegicus [5]) [%]
1 | CCc1c(C(=O)NC2CCCCC2)nn(-c2ccc(Cl)c(Cl)c2)c1-n1cccc1 | 30 | 0.033 | 0.51 | 15.3 |  |  | 
2 | CCc1c(C(=O)NCc2ccc(Cl)c(Cl)c2)nn(-c2ccc(Cl)cc2Cl)c1-n1c(C)ccc1C | 0.94 | 1.06 | 53.1 | 56.1 |  |  | 
3 | CCc1ccc(CC)n1-c1c(C)c(C(=O)NC2CCCCC2)nn1-c1ccc(Cl)c(Cl)c1 | 0.33 | 3 | 410 | 136 |  |  | 
4 | CCc1c(C(=O)NCc2ccc(Cl)c(Cl)c2)nn(-c2ccc(Cl)c(Cl)c2)c1-n1c(C)ccc1C | 8.49 | 0.118 | 114 | 966 |  |  | 
5 | CCc1c(C(=O)NC2CCCCC2)nn(-c2ccc(Cl)c(Cl)c2)c1-n1c(C)ccc1C | 28.2 | 0.035 | 1.7 | 48 |  |  | 
6 | Cc1c(C(=O)NC2CCCCC2)nn(-c2ccc(Cl)cc2Cl)c1-n1c(Cl)ccc1Cl | 0.49 | 2 | 19.1 | 9.4 |  |  | 
7 | Cc1c(C(=O)NCc2ccc(Cl)c(Cl)c2)nn(-c2ccc(Cl)cc2Cl)c1-n1cccc1Cl | 0.26 | 3.9 | 98.5 | 25.2 |  |  | 
8 | Cc1c(C(=O)NCc2ccc(Cl)c(Cl)c2)nn(-c2ccc(Cl)cc2Cl)c1-n1c(Cl)ccc1Cl | 0.49 | 2 | 135 | 66.1 |  |  | 
9 | CCc1c(C(=O)NC2CCCCC2)nn(-c2ccc(Cl)cc2Cl)c1-n1c(C)ccc1C | 0.009 | 112 | 754 | 6.7 |  |  | 
10 | Cc1c(C(=O)NC2CCCCC2)nn(-c2ccc(Cl)cc2Cl)c1-n1cccc1Cl | 0.4 | 2.4 | 18.3 | 7.7 |  |  | 
11 | CCc1ccc(CC)n1-c1c(C)c(C(=O)NCc2ccc(Cl)c(Cl)c2)nn1-c1ccc(Cl)c(Cl)c1 |  |  | > 10000 | > 10000 |  |  | 
12 | CCc1c(C(=O)NC2CCCCC2)nn(-c2ccc(Cl)cc2Cl)c1-n1cccc1 | 0.19 | 5.3 | 15.8 | 3 |  |  | 
13 | Cc1c(C(=O)NCc2ccc(Cl)c(Cl)c2)nn(-c2ccc(Cl)cc2Cl)c1-n1cc2c(c1)CCCC2 | 0.63 | 1.6 | 72.9 | 45.9 |  |  | 
14 | Cc1c(C(=O)NCc2ccc(Cl)c(Cl)c2)nn(-c2ccc(Cl)c(Cl)c2)c1-n1c(Cl)ccc1Cl | 0.34 | 2.9 | 162 | 55.6 |  |  | 
15 | CCc1c(C(=O)NCc2ccc(Cl)c(Cl)c2)nn(-c2ccc(Cl)c(Cl)c2)c1-n1cccc1 | 15.3 | 0.065 | 29.6 | 454 |  |  | 
16 | CCc1c(C(=O)NCc2ccc(Cl)c(Cl)c2)nn(-c2ccc(Cl)cc2Cl)c1-n1cccc1 | 0.11 | 9.3 | 455 | 48.7 |  |  | 
17 | Cc1c(C(=O)NCc2ccc(Cl)c(Cl)c2)nn(-c2ccc(Cl)c(Cl)c2)c1-n1cccc1Cl | 1.38 | 0.73 | 53.9 | 74.1 |  |  | 
18 | Cc1c(C(=O)NC2CCCCC2)nn(-c2ccc(Cl)cc2Cl)c1-n1cc2c(c1)CCCC2 | 0.006 | 164 | 376 | 2.3 | inactive | inactive | 25
19 | Cc1c(C(=O)NC2CCCCC2)nn(-c2ccc(Cl)c(Cl)c2)c1-n1c(Cl)ccc1Cl | 4.31 | 0.23 | 1.3 | 5.6 |  |  | 
20 | Cc1c(C(=O)NC2CCCCC2)nn(-c2ccc(Cl)c(Cl)c2)c1-n1cccc1Cl | 9.56 | 0.11 | 0.9 | 8.6 |  |  | 
